# Experimental data pooled from the literature.
# Lines come from different studies, so protocols differ.
# Action: inhibitor
# EGFR: Epidermal growth factor receptor (EGFR, Homo sapiens, UniProt P00533)
# EGFR L858R/T790M: Epidermal growth factor receptor (EGFR, Homo sapiens, UniProt P00533, L858R/T790M)
# EGFR L858R: Epidermal growth factor receptor (EGFR, Homo sapiens, UniProt P00533, L858R)
SMILES,target,effect on,method,cell line,tested at,inhibition
CNCc1ccc(-c2cc(-c3nc(-c4ccc(S(=O)(=O)C(C)C)cc4)cnc3N)on2)cc1,EGFR,enzyme activity,,,2 µM,0%
CCCS(=O)(=O)Nc1ccc(F)c(C(=O)c2c[nH]c3ncc(-c4ccc(Cl)cc4)cc23)c1F,EGFR,enzyme activity,,,1 µM,< 10%
COc1cc(N(C)CCN(C)C)c(NC(=O)C=C(C)C)cc1Nc1nc(Nc2cnn(C)c2)c2sccc2n1,EGFR L858R/T790M,enzyme activity,ELISA,,0.1 µM,25.1%
CN(C)C1CCN(CC#Cc2nn(C3CCCC3)c3nc(NCc4ccccc4)ncc23)C1 (stereo not drawn),EGFR,enzyme activity,FRET,,10 µM,17%
CCOc1cc(-c2nncn2C)ccc1Nc1ncc2cc(C)nc(NCC(C)(C)C)c2n1,EGFR,enzyme activity,FRET,,1 µM,< 15%
COc1cc2c(Nc3cccc(OCCn4ccnc4[N+](=O)[O-])c3)ncnc2cc1OCCCN1CCOCC1,EGFR,enzyme activity,FRET,,1 µM,24%
CS(=O)(=O)Nc1cccc(-c2csc(NC(=O)CSc3nc4nccnc4c(=O)n3CCc3ccccc3)n2)c1,EGFR,enzyme activity,,,10 µM,-1%
CSc1nc(C)c(-c2ccnc(Nc3ccc(N4CCOCC4)cc3)c2)[nH]1,EGFR,cell-free assay,,,10 µM,56.6%
C=C(Cl)C(=O)Nc1cc(Nc2nc(N3CCc4sccc4C3)c3sccc3n2)c(OC)cc1N(C)CCN(C)C,EGFR L858R/T790M,enzyme activity,ELISA,,0.1 µM,90.3%
C=CC(=O)Nc1cc(Nc2nccc(Nc3cc(Cl)c(F)cc3C(C)(C)O)n2)c(OC)cc1N1CC[C@@H](N(C)C)C1,EGFR L858R/T790M,enzyme activity,,,1 µM,99%
C=CC(=O)Nc1cc(Nc2nc(Nc3cnn(C)c3)c3sccc3n2)c(OC)cc1N(C)CCN(C)C,EGFR L858R/T790M,enzyme activity,ELISA,,0.1 µM,6.7%
CNc1cc(Oc2cc(C(=O)Nc3cc(N4CCN(C)CC4)cc(C(F)(F)F)c3)ccc2C)ncn1,EGFR,target engagement in cells,chemoproteomics,Huh-7,1 µM,-15.5%
C=C(Cl)C(=O)Nc1cc(Nc2nc(N3CCOCC3)c3sccc3n2)c(OC)cc1N(C)CCN(C)C,EGFR L858R/T790M,enzyme activity,ELISA,,0.1 µM,57.8%
O=C(CSc1nc2nccnc2c(=O)n1CCc1ccccc1)Nc1nccs1,EGFR,enzyme activity,,,10 µM,-2%
COc1cc2ncnc(Nc3ccc(Oc4ccccc4)c(C)c3C)c2cc1OC,"Epidermal growth factor receptor (EGFR, Homo sapiens, UniProt P00533, L861Q)",enzyme activity,,,1 µM,86%
C=CC(=O)Nc1cc(Nc2nc(N3CCc4sccc4C3)c3cccnc3n2)c(OC)cc1N1CCN(CC)CC1,EGFR L858R/T790M,enzyme activity,ELISA,,0.1 µM,23.4%
COc1cc(-c2cc(-c3ccc(N4CCNCC4)cc3)cnc2N)cc(OC)c1OC,"Epidermal growth factor receptor (EGFR, Homo sapiens, UniProt P00533, T790M)",enzyme activity,,,0.1 µM,2%
C=C(Cl)C(=O)Nc1cc(Nc2nc(N3CCSCC3)c3sccc3n2)c(OC)cc1N(C)CCN(C)C,EGFR L858R/T790M,enzyme activity,ELISA,,0.1 µM,50.2%
COc1cc2ncnc(Nc3ccc(Oc4ccccc4)cc3C)c2cc1OC,EGFR L858R,enzyme activity,,,1 µM,64%
C=C(Cl)C(=O)Nc1cc(Nc2nc(N3CCCC3)c3sccc3n2)c(OC)cc1N(C)CCN(C)C,EGFR L858R/T790M,enzyme activity,ELISA,,0.1 µM,12.7%
CC/C(=N\NC(=O)NCc1cccc(O)c1)c1ccc(O)c(C)c1O,EGFR L858R,enzyme activity,,,0.1 µM,0.5%
